Measured values as given in ChEMBL document CHEMBL1132155, “Endothelin antagonists: substituted mesitylcarboxamides with high potency and selectivity for ET(A) receptors” (J Med Chem, 1999).
≈ marks a conversion by molar mass, not a printed value.

Tests used:
[1] = biological target: T1, Endothelin-1 receptor (Homo sapiens) (UniProt P25101); assay: Competitive binding to Endothelin A receptor by displacement of [125I]ET1 (Relative IC50 was calculated as IC50 of compound/IC50 of TBC11251)
T1 sequence (whole entry): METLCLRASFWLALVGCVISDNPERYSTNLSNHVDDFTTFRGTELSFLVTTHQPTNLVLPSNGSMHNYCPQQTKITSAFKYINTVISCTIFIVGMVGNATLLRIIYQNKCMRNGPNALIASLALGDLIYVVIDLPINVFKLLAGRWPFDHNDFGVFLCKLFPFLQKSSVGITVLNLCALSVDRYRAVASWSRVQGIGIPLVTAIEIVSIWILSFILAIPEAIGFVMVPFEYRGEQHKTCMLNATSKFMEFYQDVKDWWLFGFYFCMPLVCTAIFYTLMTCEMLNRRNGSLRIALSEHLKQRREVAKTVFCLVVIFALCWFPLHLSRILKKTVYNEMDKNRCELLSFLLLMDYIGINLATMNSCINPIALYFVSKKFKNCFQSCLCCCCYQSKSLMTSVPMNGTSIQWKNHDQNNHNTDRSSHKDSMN

[2] = biological target: Endothelin receptor, ET-A/ET-B (Homo sapiens) (UniProt P24530+P25101); assay: Compound was evaluated for the selectivity of ET-A receptors (ET-B IC50/ ET-A IC50); format: protein assay
Endothelin receptor, ET-A/ET-B (Homo sapiens), sequence (P24530 whole entry, looked up, one chain of several): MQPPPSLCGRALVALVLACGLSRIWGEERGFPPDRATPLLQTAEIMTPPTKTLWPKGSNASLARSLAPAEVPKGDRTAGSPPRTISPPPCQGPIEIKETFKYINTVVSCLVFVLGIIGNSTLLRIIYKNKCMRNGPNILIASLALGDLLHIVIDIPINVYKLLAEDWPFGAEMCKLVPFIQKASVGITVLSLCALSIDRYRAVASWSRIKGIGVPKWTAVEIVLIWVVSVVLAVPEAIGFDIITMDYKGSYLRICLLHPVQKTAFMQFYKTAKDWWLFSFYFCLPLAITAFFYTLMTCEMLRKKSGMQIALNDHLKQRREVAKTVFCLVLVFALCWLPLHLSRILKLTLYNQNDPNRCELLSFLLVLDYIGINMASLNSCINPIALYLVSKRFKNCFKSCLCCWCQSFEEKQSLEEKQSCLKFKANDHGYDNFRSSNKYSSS

[3] = Compound was evaluated for the aqueous solubility (AS) in mg/mL (Measured in 0.2 M phosphate buffer of pH 7.4); format: physicochemical; conditions: read-out: AS
Method in brief: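 Solubility measured in 0.2 M phosphate buffer, pH 7.4. Where a preformed sodium salt was used, it was measured in saline (9 mg/mL).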

[4] = Compound was evaluated for the biological half-life when administered orally in Acute Pulmonary Hypertension Rat Model; format: ADME, organism-based; conditions: in vivo, po
Method in brief: (§1)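 Adult Harlan Sprague–Dawley rats received 50 mg/kg by gavage in 0.5% high-viscosity carboxymethyl cellulose (5 mL/kg). Serial 200 μL tail-vein blood samples were taken at selected times into heparin-coated tubes. Red cells were removed by centrifugation and plasma stored at −80 °C. Plasma proteins were precipitated with acetonitrile before HPLC analysis; serum half-life was derived from these samples.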

Rattus norvegicus [5] = assay: Compound was evaluated for the effective oral dose in Acute Pulmonary Hypertension Rat Model after administering 2 hours prior to experiment; format: functional
Method in brief: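 Rat model of acute hypoxia-induced pulmonary hypertension. Compound given orally 2 h before hypoxia. Reported value is the lowest tested dose giving 90–100% inhibition of mean pulmonary arterial pressure; mean systemic arterial pressure and heart rate were also monitored. Some entries give % inhibition at 5 mg/kg.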

Rattus norvegicus [6] = assay: Compound was evaluated for the biological half-life when administered orally in Acute Pulmonary Hypertension Rat Model; NM=Not measurable (T1/2 h); format: ADME, organism-based; conditions: in vivo, po; method in brief: as §1

SMILES	Relative ET-A IC50 [1]	Selectivity [2]	solubility [3] [mg/mL]	half-life [4] [h]	Effective dose (Rattus norvegicus [5]) [mg/kg]	T1/2 (Rattus norvegicus [6])
Cc1cc(C)c(OCC2CC2)c(C)c1NC(=O)c1sccc1S(=O)(=O)Nc1onc(C)c1Cl	0.07	59400	–	–	–	–
Cc1noc(NS(=O)(=O)c2ccsc2C(=O)Nc2c(C)c(CC#N)c(C)c(CC#N)c2C)c1Cl	3110	3	–	–	–	–
Cc1cc(C)c(OC(=S)N(C)C)c(C)c1NC(=O)c1sccc1S(=O)(=O)Nc1onc(C)c1Cl	0.09	22600	–	–	–	–
Cc1nc(C)c(NC(=O)c2sccc2S(=O)(=O)Nc2onc(C)c2Cl)c(C)n1	0.25	9160	–	–	–	–
CC(=O)OCc1c(C)cc(C)c(NC(=O)c2sccc2S(=O)(=O)Nc2noc(C)c2Cl)c1C	0.03	38400	–	–	–	–
Cc1cc2c(cc1C(C)C(=O)c1sccc1S(=O)(=O)Nc1onc(C)c1Cl)OCO2 (stereo not drawn)	5.63	–	–	–	–	–
Cc1cc2c(cc1CC(=O)c1sccc1S(=O)(=O)Nc1onc(C)c1Cl)OCO2 [SITAXENTAN]	1	3210	< 10	4.1	5	–
Cc1cc(C)c(NC(=O)c2sccc2S(=O)(=O)Nc2noc(C)c2Cl)c(C)c1CC#N	0.06	8550	70 (≈ 146 mM)	3.1	–	–
COc1c(C)cc(C)c(NC(=O)c2sccc2S(=O)(=O)Nc2onc(C)c2Cl)c1C	0.06	56400	< 10	1.8	–	–
Cc1cc(C)c(NC(=O)c2sccc2S(=O)(=O)Nc2onc(C)c2Cl)c(C)c1O	0.11	10900	83 (≈ 182 mM)	7.3	5	–
Cc1cc(C)c(CC(=O)c2sccc2S(=O)(=O)Nc2onc(C)c2Cl)c(C)c1O	0.08	10800	–	3.9	–	–
Cc1cc2c(cc1C(CC(=O)O)C(=O)c1sccc1S(=O)(=O)Nc1onc(C)c1Cl)OCO2 (stereo not drawn)	5.36	–	–	–	–	–
Cc1cc(C)c(N2CCCC2)c(C)c1NC(=O)c1sccc1S(=O)(=O)Nc1onc(C)c1Cl	0.15	–	–	–	–	–
Cc1cc(C)c(NC(=O)c2sccc2S(=O)(=O)Nc2onc(C)c2Cl)c(C)c1CN(C)C	0.88	–	–	–	–	–
COC(=O)c1cc(C)cc(C)c1NC(=O)c1sccc1S(=O)(=O)Nc1onc(C)c1Cl	0.16	36200	–	–	–	–
COc1cc(C#N)c(NC(=O)c2sccc2S(=O)(=O)Nc2onc(C)c2Cl)c(OC)c1OC	0.01	29200	43 (≈ 83.8 mM)	< 1	–	–
Cc1cc(C)c(S(N)(=O)=O)c(C)c1NC(=O)c1sccc1S(=O)(=O)Nc1onc(C)c1Cl	0.06	27800	30 (≈ 57.8 mM)	1.5	5	–
Cc1cc(C)c(NC(=O)c2sccc2S(=O)(=O)Nc2onc(C)c2C)c(C)c1CO	0.07	30400	–	–	–	–
Cc1cc(C)c(N(C)C)c(C)c1NC(=O)c1sccc1S(=O)(=O)Nc1onc(C)c1Cl	0.07	36600	50 (≈ 104 mM)	1	–	–
Cc1cc(C)c(NC(=O)c2sccc2S(=O)(=O)Nc2onc(C)c2Cl)c(C)c1CO	0.04	111000	65 (≈ 138 mM)	1.4	15	–
Cc1cc(C)c(NC(=O)c2sccc2S(=O)(=O)Nc2noc(C)c2Cl)c(C)c1CO	0.06	3500	–	–	–	–
Cc1cc(C)c(OS(=O)(=O)N(C)C)c(C)c1NC(=O)c1sccc1S(=O)(=O)Nc1onc(C)c1Cl	2.3	1630	–	–	–	–
COc1c(C)cc(C)c(CC(=O)c2sccc2S(=O)(=O)Nc2onc(C)c2Cl)c1C	0.13	7640	–	3.86	–	–

SMILES	Relative ET-A IC50 [1]	Selectivity [2]	solubility [3] [mg/mL]	half-life [4] [h]	Effective dose (Rattus norvegicus [5]) [mg/kg]	T1/2 (Rattus norvegicus [6])
Cc1cc(C)c(C(=O)O)c(C)c1NC(=O)c1sccc1S(=O)(=O)Nc1onc(C)c1Cl	0.79	–	–	–	–	–
CC(=O)Oc1c(C)cc(C)c(NC(=O)c2sccc2S(=O)(=O)Nc2onc(C)c2Cl)c1C	0.11	6970	–	–	–	–
Cc1cc(C)c(NC(=O)c2sccc2S(=O)(=O)Nc2onc(C)c2Cl)c(C)c1CC(=O)O	0.12	59900	–	–	–	–
COC(=O)Oc1c(C)cc(C)c(NC(=O)c2sccc2S(=O)(=O)Nc2onc(C)c2Cl)c1C	0.05	22200	–	–	–	Not Active
Cc1cc(C)c(NC(=O)c2sccc2S(=O)(=O)Nc2onc(C)c2Cl)c(C)c1CC#N	0.08	32900	< 10	2.3	5	–
Cc1cc(C)c(NS(C)(=O)=O)c(C)c1NC(=O)c1sccc1S(=O)(=O)Nc1onc(C)c1Cl	0.11	41700	< 10	2.1	–	–
Cc1noc(NS(=O)(=O)c2ccsc2C(=O)Nc2c(C)c(C)c(C)c(C)c2C)c1Cl	1.97	1080	–	–	–	–
Cc1cc(C)c(CNC(=O)c2sccc2S(=O)(=O)Nc2onc(C)c2Cl)c(C)c1CC#N	56.4	95	–	–	–	–
Cc1cc2c(cc1C(CCBr)C(=O)c1sccc1S(=O)(=O)Nc1onc(C)c1Cl)OCO2 (stereo not drawn)	38.4	59	–	–	–	–
CCOC(=O)N(C(=O)c1sccc1S(=O)(=O)Nc1onc(C)c1Cl)c1c(C)cc(C)c(O)c1C	5.56	1530	–	–	–	–
Cc1cc(C)c(OC(N)=O)c(C)c1NC(=O)c1sccc1S(=O)(=O)Nc1onc(C)c1Cl	0.34	6700	–	–	–	Not Active
Cc1cc(C)c(OCC(=O)O)c(C)c1NC(=O)c1sccc1S(=O)(=O)Nc1onc(C)c1Cl	0.05	23000	–	–	–	–
CC(=O)OCc1c(C)cc(C)c(NC(=O)c2sccc2S(=O)(=O)Nc2onc(C)c2C)c1C	0.06	160000	–	–	–	–
Cc1cc(C)c(NC(=O)c2sccc2S(=O)(=O)Nc2onc(C)c2C)c(C)c1CC#N	0.1	14600	< 10	1.8	–	–
COC(=O)c1c(C)cc(C)c(NC(=O)c2sccc2S(=O)(=O)Nc2onc(C)c2Cl)c1C	0.21	41900	–	–	–	–
Cc1cc(C)c(CNC(=O)c2sccc2S(=O)(=O)Nc2onc(C)c2Cl)c(C)c1	1.15e+06	0.004	–	–	–	–
COC(=O)Cc1c(C)cc(C)c(NC(=O)c2sccc2S(=O)(=O)Nc2onc(C)c2Cl)c1C	0.07	114000	–	–	–	–
Cc1cc(C)c(NC(=O)c2sccc2S(=O)(=O)Nc2onc(C)c2Cl)c(C)c1	0.1	7050	23 (≈ 52.3 mM)	2.5	–	–
Cc1cc(C)c(CC(=O)c2sccc2S(=O)(=O)Nc2onc(C)c2Cl)c(C)c1	0.24	9390	–	–	–	–
Cc1cc(C)c(NC(=O)c2sccc2S(=O)(=O)Nc2onc(C)c2Cl)c(C)c1COC(=S)N(C)C	0.21	16200	–	–	–	–
COCCOCCOCC(=O)Oc1c(C)cc(C)c(NC(=O)c2sccc2S(=O)(=O)Nc2onc(C)c2Cl)c1C	0.5	–	–	–	–	–
Cc1cc(C)c(NC(=O)c2sccc2S(=O)(=O)Nc2onc(C)c2Cl)c(C)c1C#N	0.1	37700	37 (≈ 79.6 mM)	1.8	–	–
CC(=O)OCc1c(C)cc(C)c(NC(=O)c2sccc2S(=O)(=O)Nc2onc(C)c2Cl)c1C	0.06	850000	–	0.5	5	–
